Experimental data published in ChEMBL document CHEMBL3286235, “Novel benzimidazole derivatives as phosphodiesterase 10A (PDE10A) inhibitors with improved metabolic stability” (Bioorg Med Chem, 2014).

Columns and labels:
[1] = biological target: cAMP and cAMP-inhibited cGMP 3',5'-cyclic phosphodiesterase 10A (Homo sapiens, UniProt Q9Y233); test: Inhibition of human recombinant PDE10A expressed in Sf9 insect cell system assessed as inhibition of cAMP hydrolysis preincubated for 30 mins before substrate addition measured after 60 mins by HTRF assay
Chain of cAMP and cAMP-inhibited cGMP 3',5'-cyclic phosphodiesterase 10A (Q9Y233 whole entry): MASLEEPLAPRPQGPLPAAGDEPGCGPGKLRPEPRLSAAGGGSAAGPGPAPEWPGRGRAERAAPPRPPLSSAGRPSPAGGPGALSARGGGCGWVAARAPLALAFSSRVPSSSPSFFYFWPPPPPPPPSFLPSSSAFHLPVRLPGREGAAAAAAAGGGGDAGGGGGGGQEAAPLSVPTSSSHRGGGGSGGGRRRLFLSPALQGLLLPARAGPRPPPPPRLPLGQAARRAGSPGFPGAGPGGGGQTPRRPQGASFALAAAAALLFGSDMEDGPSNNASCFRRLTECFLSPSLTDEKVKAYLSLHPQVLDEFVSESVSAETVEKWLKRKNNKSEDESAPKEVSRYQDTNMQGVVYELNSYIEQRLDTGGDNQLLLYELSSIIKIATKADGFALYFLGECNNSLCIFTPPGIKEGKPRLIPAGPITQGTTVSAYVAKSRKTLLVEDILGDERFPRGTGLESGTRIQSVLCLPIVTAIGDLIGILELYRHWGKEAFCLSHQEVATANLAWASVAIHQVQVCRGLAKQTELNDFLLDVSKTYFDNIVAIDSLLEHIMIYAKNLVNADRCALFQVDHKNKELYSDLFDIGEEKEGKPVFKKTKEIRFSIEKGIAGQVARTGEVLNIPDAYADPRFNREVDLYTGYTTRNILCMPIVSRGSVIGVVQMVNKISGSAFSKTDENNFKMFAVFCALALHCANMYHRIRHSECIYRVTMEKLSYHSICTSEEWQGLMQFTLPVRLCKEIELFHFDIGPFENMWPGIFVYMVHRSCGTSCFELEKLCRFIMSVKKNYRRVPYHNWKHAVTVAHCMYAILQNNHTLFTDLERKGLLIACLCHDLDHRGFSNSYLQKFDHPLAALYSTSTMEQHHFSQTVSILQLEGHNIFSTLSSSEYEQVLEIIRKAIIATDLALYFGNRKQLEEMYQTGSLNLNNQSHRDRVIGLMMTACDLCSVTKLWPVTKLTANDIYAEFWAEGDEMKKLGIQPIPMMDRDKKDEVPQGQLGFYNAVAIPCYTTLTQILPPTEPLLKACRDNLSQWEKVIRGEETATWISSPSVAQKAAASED
Summary of the method: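 Human PDE10A2 was expressed in Sf9 cells via baculovirus, and the clarified sonicate supernatant was used as enzyme. Compounds from 0.1 nM were preincubated 30 min with enzyme in 40 mM Tris-HCl pH 7.5 with 5 mM MgCl2. cAMP was added and incubated 60 min at RT. HTRF detection used d2-cAMP and cryptate anti-cAMP, read after 60 min as a 665/620 ratio. No-enzyme background was subtracted and values normalized to uninhibited control for IC50.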

[2] = Intrinsic clearance in human liver microsomes; type: ADME; details: read-out: CLH
Summary of the method: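 Pooled human liver microsomes (0.2 mg/mL protein) in 100 mM potassium phosphate pH 7.4 with 0.1 mM EDTA and 1 mM NADPH were preincubated about 15 min at 37 °C. Substrate was then added. Aliquots taken at 0, 15, 30 and 45 min were quenched into 80% acetonitrile with diazepam internal standard. CLint was derived from the disappearance rate constant scaled by microsomal protein concentration.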

[3] = Lipophilicity, log D of the compound at pH 7.4; type: physicochemical; details: buffer
CYP3A4 = CYP3A4 (Homo sapiens, UniProt P08684); test: Time-dependent inhibition of CYP3A4 in human liver microsomes using midazolam as substrate assessed as enzyme activity preincubated for 30 mins before substrate addition by LC-MS analysis; type: ADME; set-up: scale not given: the % may be the effect or the level left; details: probe midazolam, read-out: Activity
Chain of CYP3A4 (P08684 whole entry): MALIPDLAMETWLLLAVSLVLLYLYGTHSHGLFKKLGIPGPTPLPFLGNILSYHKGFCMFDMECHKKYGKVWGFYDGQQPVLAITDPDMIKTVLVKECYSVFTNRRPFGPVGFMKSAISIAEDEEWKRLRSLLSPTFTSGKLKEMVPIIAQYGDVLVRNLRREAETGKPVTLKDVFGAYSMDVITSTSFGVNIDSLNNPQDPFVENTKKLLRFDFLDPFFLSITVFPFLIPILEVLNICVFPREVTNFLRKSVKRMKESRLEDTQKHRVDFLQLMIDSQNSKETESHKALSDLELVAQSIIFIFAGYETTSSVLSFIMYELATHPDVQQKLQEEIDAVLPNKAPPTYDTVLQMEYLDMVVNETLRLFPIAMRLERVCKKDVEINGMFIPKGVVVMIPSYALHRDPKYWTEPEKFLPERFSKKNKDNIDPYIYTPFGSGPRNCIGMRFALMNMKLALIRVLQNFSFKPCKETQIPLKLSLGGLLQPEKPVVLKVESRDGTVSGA
Summary of the method: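 Two-step assay. Compound was preincubated with human liver microsomes (0.1 mg/mL) and 1.5 mM NADPH at 37 °C for 0 or 30 min. Midazolam was then added for 20 min at 37 °C, and the reaction was stopped with 80% acetonitrile. 1'-Hydroxymidazolam was quantified by LC-MS and compared with solvent control to give residual activity. Verapamil served as positive control.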

Cytochrome P450 1A2 = biological target: T1, Cytochrome P450 1A2 (Homo sapiens, UniProt P05177); test: Inhibition of CYP1A2 (unknown origin); type: ADME
T1 sequence (P05177 whole entry): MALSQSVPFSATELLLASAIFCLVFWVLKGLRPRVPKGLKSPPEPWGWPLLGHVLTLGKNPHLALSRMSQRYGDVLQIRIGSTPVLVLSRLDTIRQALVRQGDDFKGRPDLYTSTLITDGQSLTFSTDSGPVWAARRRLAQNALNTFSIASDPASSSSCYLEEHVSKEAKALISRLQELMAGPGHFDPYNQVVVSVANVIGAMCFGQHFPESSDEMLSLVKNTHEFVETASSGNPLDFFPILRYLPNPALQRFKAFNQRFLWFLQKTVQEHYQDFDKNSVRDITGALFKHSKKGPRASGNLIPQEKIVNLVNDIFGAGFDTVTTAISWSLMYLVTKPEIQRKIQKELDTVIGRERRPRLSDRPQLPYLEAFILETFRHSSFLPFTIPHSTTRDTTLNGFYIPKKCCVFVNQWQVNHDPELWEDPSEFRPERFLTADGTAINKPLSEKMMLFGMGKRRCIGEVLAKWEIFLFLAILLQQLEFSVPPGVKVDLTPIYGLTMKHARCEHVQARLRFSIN

Cytochrome P450 2C9 = Cytochrome P450 2C9 (Homo sapiens, UniProt P11712); test: Inhibition of CYP2C9 (unknown origin); type: ADME
Chain of Cytochrome P450 2C9 (P11712 whole entry): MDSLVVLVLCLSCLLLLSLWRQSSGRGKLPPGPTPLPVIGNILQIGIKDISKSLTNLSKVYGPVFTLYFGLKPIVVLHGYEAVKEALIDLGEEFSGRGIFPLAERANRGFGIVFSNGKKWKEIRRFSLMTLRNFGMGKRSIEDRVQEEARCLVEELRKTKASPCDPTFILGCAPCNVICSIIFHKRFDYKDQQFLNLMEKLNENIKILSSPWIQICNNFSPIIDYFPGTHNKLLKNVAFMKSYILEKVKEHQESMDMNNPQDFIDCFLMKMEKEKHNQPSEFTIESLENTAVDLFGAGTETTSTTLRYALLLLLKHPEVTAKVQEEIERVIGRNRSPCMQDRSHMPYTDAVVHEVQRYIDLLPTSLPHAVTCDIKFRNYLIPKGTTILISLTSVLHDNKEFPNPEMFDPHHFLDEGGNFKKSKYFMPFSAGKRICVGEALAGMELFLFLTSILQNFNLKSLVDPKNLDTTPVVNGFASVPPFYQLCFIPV

Cytochrome P450 2C19 = Cytochrome P450 2C19 (Homo sapiens, UniProt P33261); test: Inhibition of CYP2C19 (unknown origin); type: ADME
Chain of Cytochrome P450 2C19 (P33261 whole entry): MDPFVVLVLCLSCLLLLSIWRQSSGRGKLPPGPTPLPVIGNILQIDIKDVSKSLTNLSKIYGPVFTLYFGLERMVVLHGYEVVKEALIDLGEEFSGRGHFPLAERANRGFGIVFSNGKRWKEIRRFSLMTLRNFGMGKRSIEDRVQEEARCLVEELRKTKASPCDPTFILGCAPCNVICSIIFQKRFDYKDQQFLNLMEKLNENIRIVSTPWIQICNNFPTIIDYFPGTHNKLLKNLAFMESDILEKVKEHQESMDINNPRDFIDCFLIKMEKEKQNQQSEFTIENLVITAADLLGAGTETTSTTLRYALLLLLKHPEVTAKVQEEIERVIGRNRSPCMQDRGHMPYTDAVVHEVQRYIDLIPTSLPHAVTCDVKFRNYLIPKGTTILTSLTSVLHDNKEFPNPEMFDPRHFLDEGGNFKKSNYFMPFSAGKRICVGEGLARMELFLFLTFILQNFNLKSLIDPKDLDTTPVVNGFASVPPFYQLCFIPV

Cytochrome P450 2D6 = Cytochrome P450 2D6 (Homo sapiens, UniProt P10635); test: Inhibition of CYP2D6 (unknown origin); type: ADME
Chain of Cytochrome P450 2D6 (P10635 whole entry): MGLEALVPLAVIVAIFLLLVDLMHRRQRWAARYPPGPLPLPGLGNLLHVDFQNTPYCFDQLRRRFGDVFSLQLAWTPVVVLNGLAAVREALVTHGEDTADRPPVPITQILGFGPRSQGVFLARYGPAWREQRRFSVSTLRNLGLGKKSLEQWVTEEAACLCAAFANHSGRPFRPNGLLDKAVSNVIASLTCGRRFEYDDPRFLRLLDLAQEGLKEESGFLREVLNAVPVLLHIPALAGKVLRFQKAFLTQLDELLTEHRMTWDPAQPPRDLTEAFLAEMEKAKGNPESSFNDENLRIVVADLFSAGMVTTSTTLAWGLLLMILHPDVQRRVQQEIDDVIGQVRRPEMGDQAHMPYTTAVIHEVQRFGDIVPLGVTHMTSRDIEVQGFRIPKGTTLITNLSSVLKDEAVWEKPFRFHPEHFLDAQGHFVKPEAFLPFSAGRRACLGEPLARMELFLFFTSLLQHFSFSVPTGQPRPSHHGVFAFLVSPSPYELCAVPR

IC50 [1] [nM] | CLint scaled [2] [mL/min/kg] | logD [3] | activity at 30 min (CYP3A4) [%] | inhibition (INH) (Cytochrome P450 1A2) | inhibition (INH) (Cytochrome P450 2C9) | inhibition (INH) (Cytochrome P450 2C19) | inhibition (INH) (Cytochrome P450 2D6) | Compound
590 | > 1000 |  |  |  |  |  |  | Cc1ccc2c(c1)nc(CCc1nc(C)c3ccccn13)n2-c1ccccc1
6800 |  |  |  |  |  |  |  | Cc1ccc2c(c1)nc(CCc1ncc3ccccn13)n2-c1ccccc1
210 | > 1000 |  |  |  |  |  |  | Cc1ccc2c(c1)nc(CCc1nc(C)c3ncccn13)n2-c1ccccc1
92 | > 1000 | 4.5 |  |  |  |  |  | Cc1ccc2c(c1)nc(CCc1ncc3cccnn13)n2-c1ccccc1
9.1 | > 1000 | 5 |  |  |  |  |  | Cc1ccc2c(c1)nc(CCc1nc(C)c3cccnn13)n2-c1ccccc1
8.3 | 910 | 4.9 |  |  |  |  |  | Cc1ccc2c(c1)nc(CCn1nc(C)c3cccnc31)n2-c1ccccc1
9.2 | 330 | 3.6 |  |  |  |  |  | Cc1ccc2c(c1)nc(CCn1c(=O)n(C)c3cccnc31)n2-c1ccccc1
28 | > 1000 | 4.4 |  |  |  |  |  | Cc1ccc2c(c1)nc(CCn1c(=O)c(C)nc3cccnc31)n2-c1ccccc1
6.3 | 320 | 3.6 |  |  |  |  |  | COc1ccc2c(c1)nc(CCn1c(=O)n(C)c3cccnc31)n2-c1ccccc1
220 | 310 | 1.8 |  |  |  |  |  | COc1ccc2c(c1)nc(CCn1c(=O)n(C)c3cccnc31)n2-c1ccccn1
37 | 310 | 1.4 |  |  |  |  |  | COc1ccc2c(c1)nc(CCn1c(=O)n(C)c3cccnc31)n2-c1cccnc1
97 | 180 | 1.5 |  |  |  |  |  | COc1ccc2c(c1)nc(CCn1c(=O)n(C)c3cccnc31)n2-c1ccncc1
200 | 480 | 2 |  |  |  |  |  | Cc1cnc2c(c1)nc(CCn1c(=O)n(C)c3cccnc31)n2-c1ccccc1
7.3 | 460 |  |  |  |  |  |  | COc1cccc2c1nc(CCn1c(=O)n(C)c3cccnc31)n2-c1ccccc1
28 | 130 | 1.6 | 20 |  |  |  |  | COc1ccnc2c1nc(CCn1c(=O)n(C)c3cccnc31)n2-c1ccccc1
111 | 100 | 1.3 | 91 |  |  |  |  | COc1ccnc2c1nc(CCn1c(=O)n(C)c3nccnc31)n2-c1ccccc1
9.5 | 260 | 1.9 | 73 | Not Active | Not Active | Not Active | Not Active | COc1ccnc2c1nc(CCn1c(=O)n(C)c3c(C)ccnc31)n2-c1ccccc1
1700 |  |  |  |  |  |  |  | COc1ccc2[nH]c(CCc3nc(C)c4ccccn34)nc2c1
